Assay results of several laboratories.
Compare with care: the assays were run in different laboratories.
Target: Activin receptor type-2A (ACVR2A, Homo sapiens, UniProt P27037)

The inhibition of `CN1CC(Oc2cnc(C#N)cc2-c2ccn3nc(NC(=O)C4CC4)cc3c2)C1` is reported as 7% (enzyme activity, inhibitor; 1 µM).
`Cc1ccc(C(=O)NCc2ccsc2)cc1C#Cc1cn(C(C)C)c2ncnc(N)c12` gave an activity vs control of 93% (enzyme activity, inhibitor; 1 µM).
The remaining binding of `COc1cccc(CNC(=O)c2nc3scc(COCc4ccc(C(=O)O)cc4)c3c(=O)[nH]2)c1` is reported as 92.9% (cell-free assay, competition with immobilised ligand; 1 µM).
With `COc1cc(Cl)c(C(=O)N[C@@H](CN[C@H]2CC[C@@H](N)CC2)Cc2ccc(C#N)cc2)cc1-c1ccc(CN[C@H](C)c2ccc(C)cc2)o1` the remaining activity was 94% (enzyme activity, inhibitor; 1 µM).
`Nc1ncnc2occ(-c3ccc(NC(=O)Nc4cc(C(F)(F)F)ccc4F)cc3)c12` has a remaining signal of 45% (cell-free assay; 20 µM).
`CC(C)(C)c1nc2c(s1)c1nc(N)ncc1c1ccc(NS(=O)(=O)c3c(F)cccc3F)c(F)c12` gave a remaining activity of 74% (enzyme activity, inhibitor, radiometric; 1 µM).
The ΔTm of `Cn1c2c(Cl)c(Cl)ccc2c2cc(N)[nH]c(=O)c21` is reported as 0.6 °C (thermal stability, DSF; 10 µM).
`CCC(=O)N[C@H]1CC[C@@H](C(=O)N(C)c2ccc(-c3nc4ccccc4o3)cc2)C1` has a remaining binding of 98% (cell-free assay, competition with immobilised ligand; 1 µM).
`Cn1c2c(Cl)c(Cl)ccc2c2cc[nH]c(=O)c21` gave a ΔTm of 2.7 °C (thermal stability, DSF; 10 µM).
The remaining activity of `Cc1ccc(C(=O)Nc2ccc(CN3CCN(C)CC3)c(C(F)(F)F)c2)cc1C#Cc1cnc2cccnn12` is reported as 86% (enzyme activity; 23.5 nM).
With `CCN1CCC2(CC1)NC(=O)c1c(c3ccc(Cl)c(Cl)c3n1C)C2C#N` (racemic) the ΔTm was 0.1 °C (thermal stability, DSF; 10 µM).
With `CC(C)(C)c1nc(-c2cccc(NS(=O)(=O)c3c(F)cccc3F)c2F)c(-c2ccnc(N)n2)s1` the remaining activity was 9% (enzyme activity, inhibitor, radiometric; 1 µM).
